How the values were obtained:
[1] = molecular target: T1, Protein kinase C iota type (Homo sapiens) (UniProt P41743); test: Inhibition of PKCiota (unknown origin) at 20 uM
T1 sequence (whole entry): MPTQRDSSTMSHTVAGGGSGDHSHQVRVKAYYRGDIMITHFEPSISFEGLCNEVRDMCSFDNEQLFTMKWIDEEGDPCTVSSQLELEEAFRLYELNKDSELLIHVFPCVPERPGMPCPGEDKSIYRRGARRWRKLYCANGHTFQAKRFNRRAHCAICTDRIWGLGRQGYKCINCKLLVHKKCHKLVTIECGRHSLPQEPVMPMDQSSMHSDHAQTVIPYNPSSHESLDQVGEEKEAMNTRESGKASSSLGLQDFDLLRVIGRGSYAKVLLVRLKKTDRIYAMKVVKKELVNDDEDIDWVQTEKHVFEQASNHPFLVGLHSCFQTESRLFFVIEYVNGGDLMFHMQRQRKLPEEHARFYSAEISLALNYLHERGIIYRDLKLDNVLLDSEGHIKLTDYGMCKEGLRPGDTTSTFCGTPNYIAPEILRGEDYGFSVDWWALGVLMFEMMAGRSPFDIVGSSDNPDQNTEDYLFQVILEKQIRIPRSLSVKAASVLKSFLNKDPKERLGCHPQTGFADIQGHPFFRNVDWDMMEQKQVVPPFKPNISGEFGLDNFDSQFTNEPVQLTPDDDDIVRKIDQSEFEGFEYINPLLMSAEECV
Outline: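 Cell-free radiometric kinase assay with purified recombinant PKCι under conditions similar to the PKCζ assay. Reaction mixtures preincubated 4 min at 37 °C, then phosphorylation started with γ32P-ATP/Mg2+. Mean of at least two experiments.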

RAW264.7 = test: Cytotoxicity against mouse RAW264.7 cells assessed as living cells at 7.5 uM by MTT assay; format: cell-based; conditions: raw264.7, 7.5 µM
Outline: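 RAW 264.7 macrophages: MTT viability assay run in parallel with each nitrite (Griess) experiment, same cell line and same compound treatment conditions.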

[2] = molecular target: T2, Protein kinase C zeta type (Homo sapiens, UniProt Q05513); test: Inhibition of human PKCzeta assessed as phosphorylation reaction after 4 mins incubation by cell-free assay
T2 sequence (Q05513 whole entry): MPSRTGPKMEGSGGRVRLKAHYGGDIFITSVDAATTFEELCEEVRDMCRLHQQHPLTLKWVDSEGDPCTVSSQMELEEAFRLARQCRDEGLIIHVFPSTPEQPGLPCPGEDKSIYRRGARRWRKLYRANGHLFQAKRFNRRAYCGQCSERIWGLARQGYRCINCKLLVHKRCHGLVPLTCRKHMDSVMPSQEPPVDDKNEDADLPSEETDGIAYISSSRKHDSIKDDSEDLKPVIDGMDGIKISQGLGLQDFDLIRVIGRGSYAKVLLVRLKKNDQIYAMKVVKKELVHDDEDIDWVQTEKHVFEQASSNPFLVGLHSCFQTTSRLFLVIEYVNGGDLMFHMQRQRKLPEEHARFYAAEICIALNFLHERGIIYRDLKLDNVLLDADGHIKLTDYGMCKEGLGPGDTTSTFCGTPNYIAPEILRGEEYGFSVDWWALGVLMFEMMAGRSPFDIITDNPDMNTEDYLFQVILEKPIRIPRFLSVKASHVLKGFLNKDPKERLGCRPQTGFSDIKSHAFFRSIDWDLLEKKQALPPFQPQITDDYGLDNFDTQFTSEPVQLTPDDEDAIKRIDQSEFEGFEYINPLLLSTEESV

[3] = molecular target: T2, Protein kinase C zeta type; test: Inhibition of PKCzeta in human U937 cells assessed as inhibition of TNFalpha-induced NF-kappaB activation by reporter gene assay; format: cell-based, U-937
[4] = molecular target: T3, Nitric oxide synthase, inducible (Mus musculus) (UniProt P29477); test: Inhibition of iNOS induction in mouse RAW264.7 cells assessed as NO production at 7.5 uM; format: cell-based
T3 sequence (whole entry): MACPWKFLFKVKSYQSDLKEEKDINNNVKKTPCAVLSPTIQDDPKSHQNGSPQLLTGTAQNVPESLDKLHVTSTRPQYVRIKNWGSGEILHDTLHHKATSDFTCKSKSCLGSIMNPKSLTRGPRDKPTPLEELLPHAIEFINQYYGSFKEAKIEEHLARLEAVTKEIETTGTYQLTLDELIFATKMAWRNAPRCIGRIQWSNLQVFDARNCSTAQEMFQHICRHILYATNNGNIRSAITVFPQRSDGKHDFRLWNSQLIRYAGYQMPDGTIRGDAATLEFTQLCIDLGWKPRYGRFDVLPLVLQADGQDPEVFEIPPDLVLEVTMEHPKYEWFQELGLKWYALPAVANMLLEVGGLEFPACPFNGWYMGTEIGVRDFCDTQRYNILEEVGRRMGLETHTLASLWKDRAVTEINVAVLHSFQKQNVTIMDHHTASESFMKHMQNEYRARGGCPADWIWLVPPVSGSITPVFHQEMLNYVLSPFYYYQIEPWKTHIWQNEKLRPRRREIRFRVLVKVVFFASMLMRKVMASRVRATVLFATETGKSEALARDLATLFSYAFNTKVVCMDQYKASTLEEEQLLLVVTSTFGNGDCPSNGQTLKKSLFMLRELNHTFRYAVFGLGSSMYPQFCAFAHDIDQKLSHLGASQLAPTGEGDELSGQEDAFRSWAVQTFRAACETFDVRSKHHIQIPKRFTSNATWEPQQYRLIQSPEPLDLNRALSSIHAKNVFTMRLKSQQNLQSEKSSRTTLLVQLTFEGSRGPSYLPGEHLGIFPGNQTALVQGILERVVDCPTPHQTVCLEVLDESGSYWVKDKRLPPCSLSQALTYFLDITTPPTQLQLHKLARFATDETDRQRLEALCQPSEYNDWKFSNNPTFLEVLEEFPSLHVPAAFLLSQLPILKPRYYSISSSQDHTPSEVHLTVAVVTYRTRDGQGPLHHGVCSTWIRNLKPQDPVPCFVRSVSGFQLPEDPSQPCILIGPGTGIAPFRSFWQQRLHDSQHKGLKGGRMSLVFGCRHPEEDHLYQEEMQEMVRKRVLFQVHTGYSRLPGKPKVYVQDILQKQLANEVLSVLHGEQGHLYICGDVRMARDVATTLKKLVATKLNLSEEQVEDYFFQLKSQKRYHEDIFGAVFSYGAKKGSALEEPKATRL
Outline: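 RAW 264.7 cells seeded at 8 × 10⁴ per well in DMEM/10% FBS and grown 2 days. Then exposed to LPS with compound or DMSO for 20 h. Supernatant nitrite measured by Griess reaction (sulfanilamide/NED) at 550 nm minus 620 nm background, quantified against a sodium nitrite standard curve. At least four experiments in triplicate.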

Row | Structure (SMILES) | inhibition [1] | IC50 [2] | IC50 [3] | inhibition [4] | Activity (RAW264.7)
1 | CC(C)(C)C1=NN(c2ccc(Cl)cc2)C(c2cccc(O)c2)C1 (stereo not given) | 17.4% | 5.3 µM | 2000 nM | – | Non-toxic
2 | CC(C)(C)C1=NN(c2ccc(O)cc2)C(c2ccc(Cl)cc2)C1 (stereo not given) | – | – | – | – | Non-toxic
3 | CCOc1ccccc1C1=NN(c2ccc(Cl)cc2)C(c2ccc(O)cc2)C1 (stereo not given) | – | – | – | – | Non-toxic
4 | CC(C)(C)C1=NN(c2c(Cl)cccc2Cl)C(c2ccc(O)cc2)C1 (stereo not given) | – | – | – | – | Non-toxic
5 | CC(C)(C)C1=NN(c2ccc(Cl)cc2)C(c2ccc(C#N)cc2)C1 (stereo not given) | – | – | – | – | Non-toxic
6 | Oc1ccc(C2CC(c3ccccc3)=NN2c2cccc(Cl)c2)cc1 (stereo not given) | 45.5% | 2.1 µM | – | – | Non-toxic
7 | Cc1cccc(N2N=C(C(C)(C)C)CC2c2ccc(O)cc2)c1 (stereo not given) | 13.9% | – | – | – | Non-toxic
8 | COc1ccccc1C1=NN(c2ccc(Cl)cc2)C(c2ccc(O)cc2)C1 (stereo not given) | – | – | – | – | Non-toxic
9 | Cc1ccc(N2N=C(C(C)(C)C)CC2c2ccc(O)cc2)c(C)c1 (stereo not given) | – | – | – | – | Non-toxic
10 | CC(C)(C)C1=NN(c2ccc(Cl)cc2Cl)C(c2ccc(O)cc2)C1 (stereo not given) | – | – | – | – | Non-toxic
11 | Cc1ccc(N2N=C(C(C)(C)C)CC2c2ccc(O)cc2)cc1 (stereo not given) | – | – | – | – | Non-toxic
12 | CC(C)c1ccc(N2N=C(C(C)(C)C)CC2c2ccc(O)cc2)cc1 (stereo not given) | – | – | – | – | Non-toxic
13 | Oc1ccccc1C1=NN(c2cccc(Cl)c2)C(c2ccc(O)c(F)c2F)C1 (stereo not given) | 39.2% | 6.6 µM | 1400 nM | – | Non-toxic
14 | CC(C)(C)C1=NN(c2ccc(F)c(F)c2)C(c2ccc(O)cc2)C1 (stereo not given) | 23.7% | – | – | – | Non-toxic
15 | Oc1ccc(C2CC(c3cccs3)=NN2c2ccc(Cl)cc2)cc1 (stereo not given) | – | – | – | – | Non-toxic
16 | Oc1ccc(C2CC(c3ccc[nH]3)=NN2c2cccc(Cl)c2)cc1 (stereo not given) | 20.3% | – | – | – | Non-toxic
17 | CC(C)(C)C1=NN(c2ccc(O)cc2)C(c2ccc(O)cc2)C1 (stereo not given) | – | – | – | – | Non-toxic
18 | Oc1ccc(C2CC(c3ccccc3Cl)=NN2c2ccc(Cl)cc2)cc1 (stereo not given) | – | – | – | – | Non-toxic
19 | CC(C)(C)C1=NN(c2ccc(C(=O)O)cc2)C(c2ccc(O)cc2)C1 (stereo not given) | – | – | – | – | Non-toxic
20 | CC(C)(C)C1=NN(c2ccc(F)cc2F)C(c2ccc(O)cc2)C1 (stereo not given) | – | – | – | – | Non-toxic
21 | CC(C)(C)C1=NN(c2cccc(C(F)(F)F)c2)C(c2ccc(O)cc2)C1 (stereo not given) | 17% | 2.7 µM | 2700 nM | – | Non-toxic
22 | Oc1ccccc1C1=NN(c2cccc(Cl)c2)C(c2cc(F)c(O)c(F)c2)C1 (stereo not given) | 45.2% | 11.1 µM | 2500 nM | – | Non-toxic
23 | CC(C)(C)C1=NN(c2cccc(F)c2)C(c2ccc(O)cc2)C1 (stereo not given) | 19.3% | 2.2 µM | – | – | Non-toxic
24 | Oc1ccc(C2CC(c3ccccn3)=NN2c2cccc(Cl)c2)cc1 (stereo not given) | 24.1% | 6.2 µM | – | – | Non-toxic
25 | CC(C)(C)C1=NN(c2ccccc2F)C(c2ccc(O)cc2)C1 (stereo not given) | – | – | – | – | Non-toxic

Further lines, with some results ahead:

Row | inhibition [1] | IC50 [2] | IC50 [3] | inhibition [4] | Structure (SMILES) | Activity (RAW264.7)
26 | 38.7% | 5.4 µM | – | – | Nc1ccc(C2=NN(c3ccc(Cl)cc3)C(c3ccc(O)cc3)C2)cc1 (stereo not given) | Non-toxic
27 | 25.2% | 2.9 µM | – | – | Oc1ccc(C2CC(c3ccccc3O)=NN2c2cccc(Cl)c2)cc1F (stereo not given) | Non-toxic
28 | 45.9% | 0.4 µM | 2900 nM | 69% | Oc1ccc(C2CC(c3cccs3)=NN2c2ccc(C(F)(F)F)cc2)cc1 (stereo not given) | Non-toxic
29 | 31.6% | 0.9 µM | 1900 nM | – | CC(C)(C)C1=NN(c2ccc(F)c(Cl)c2)C(c2ccc(O)cc2)C1 (stereo not given) | Non-toxic
30 | – | 11.4 µM | – | – | CC(C)(C)C1=NN(c2ccc(Br)cc2)C(c2ccc(O)cc2)C1 (stereo not given) | Non-toxic
31 | 7.8% | 0.7 µM | 3100 nM | – | CC(C)(C)C1=NN(c2ccc(F)c(F)c2F)C(c2ccc(O)cc2)C1 (stereo not given) | Non-toxic
32 | – | – | – | 26% | CC(C)(C)C1=NN(c2ccccc2Cl)C(c2ccc(O)cc2)C1 (stereo not given) | Non-toxic
33 | 44.1% | < 0.1 µM | – | – | Oc1ccc(C2CC(c3ccccc3O)=NN2c2ccc(Cl)cc2)cc1O (stereo not given) | Non-toxic
34 | – | – | – | 97% | COc1cc(/C=C/C(=O)CC(=O)/C=C/c2ccc(O)c(OC)c2)ccc1O [CURCUMIN] | Non-toxic
35 | – | < 0.1 µM | 1100 nM | – | Oc1ccc(C2=NN(c3cccc(Cl)c3)C(c3ccc(O)c(F)c3)C2)c(O)c1 (stereo not given) | Non-toxic
36 | 31.6% | 3.5 µM | – | – | Oc1ccc(C2CC(c3ccccc3)=NN2c2ccc(Cl)cc2)cc1 (stereo not given) | Non-toxic
37 | – | 8.8 µM | – | – | CC(C)(C)C1=NN(c2ccc(C(F)(F)F)cc2)C(c2ccc(O)cc2)C1 (stereo not given) | Non-toxic
38 | – | 9.4 µM | – | – | CC(C)(C)C1=NN(c2ccc(F)cc2)C(c2ccc(O)cc2)C1 (stereo not given) | Non-toxic
39 | 43.5% | 5.2 µM | – | – | CC(C)(C)C1=NN(c2cccc(Cl)c2)C(c2ccc(O)cc2)C1 (stereo not given) | Non-toxic
40 | – | – | – | 32% | CC(C)(C)C1=NN(c2ccccc2)C(c2ccc(O)cc2)C1 (stereo not given) | Non-toxic
41 | 29.7% | 3.8 µM | 3700 nM | – | CC(C)(C)C1=NN(c2ccc(Cl)cc2)C(c2ccc(O)c(F)c2)C1 (stereo not given) | Non-toxic
42 | 23.1% | – | – | – | CC1C(c2ccccc2O)=NN(c2cccc(Cl)c2)C1c1ccc(O)c(F)c1 (stereo not given) | Non-toxic

Source: ChEMBL document CHEMBL3351692, “Discovery and optimization of 1,3,5-trisubstituted pyrazolines as potent and highly selective allosteric inhibitors of protein kinase C-ζ” (J Med Chem, 2014)
